# Experimental data as given in ChEMBL document CHEMBL1125356, “Synthesis and evaluation of novel spermidine derivatives as targeted cancer chemotherapeutic agents” (J Med Chem, 1992).
# Columns and labels:
# [1] = tested on: B16; assay: The compound was tested for inhibition of B16-BL6 melanoma cells growing in culture with 0.25 mM DFMO.; format: functional, cell-based; conditions: Mus musculus
# [2] = tested on: B16; assay: The compound was tested for inhibition of B16-BL6 melanoma cells growing in culture.; format: functional, cell-based; conditions: Mus musculus
# [3] = tested on: B16; assay: The compound was tested in vitro for inhibition of cell growth on the B16-BL6 melanoma cells at 0.0(mM)conc.; format: functional, Mus musculus
# [4] = tested on: B16; assay: The compound was tested in vitro for inhibition of cell growth on the B16-BL6 melanoma cells at 0.1(mM)conc.; format: functional, Mus musculus
# [5] = tested on: B16; assay: The compound was tested in vitro for inhibition of cell growth on the B16-BL6 melanoma cells at 0.25(mM)conc.; format: functional, Mus musculus
# [6] = tested on: B16; assay: The compound was tested in vitro for inhibition of cell growth on the B16-BL6 melanoma cells at 0.5(mM)conc.; format: functional, Mus musculus
# [7] = tested on: B16; assay: The compound was tested in vitro for inhibition of cell growth on the B16-BL6 melanoma cells at 0.75(mM)conc.; format: functional, Mus musculus
# [8] = tested on: B16; assay: The compound was tested in vitro for inhibition of cell growth on the B16-BL6 melanoma cells at 1.0(mM)conc.; format: functional, Mus musculus
# [9] = tested on: B16; assay: The compound was tested on [3H]spermidine uptake into BL6 cells at 0.5(mM)conc; format: functional, Mus musculus
# How it was run: (§1)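 B16-BL6 melanoma cells were grown in DMEM with 10% heat-inactivated FBS, pyruvate, nonessential amino acids, glutamine, vitamins and 5 μg/mL insulin at […] in 5% CO2. They were pretreated with DFMO at 0–1.0 mM, then [3H]spermidine uptake was read as cpm per million cells. Values are mean ± SEM, compared by Duncan's and LSD tests.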
# [10] = tested on: B16; assay: The compound was tested on [3H]-spermidine uptake into BL6 cells at 0.75(mM)conc; format: functional, Mus musculus; how it was run: as §1
# [11] = tested on: B16; assay: The compound was tested on [3H]spermidine uptake into BL6 cells at 1.0(mM)conc; format: functional, Mus musculus; how it was run: as §1
# [12] = tested on: B16; assay: The compound was tested on spermidine content of the cells at 0.1(mM)conc; format: functional, Mus musculus
# How it was run: (§2)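 B16-BL6 cells were cultured in supplemented DMEM and pretreated with DFMO at 0–1.0 mM. Cells were PBS-washed and pelleted, then extracted in 0.3 M perchloric acid with 1,6-hexanediamine internal standard (10 nmol per million cells). Extracts were benzoylated before the column and run by reversed-phase HPLC on a C8 cartridge at ambient temperature, 1.5 mL/min. Quantitation used a 0.05–10 nmol/mL standard curve.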
# [13] = tested on: B16; assay: The compound was tested on spermidine content of the cells at 0.25(mM)conc; format: functional, Mus musculus; how it was run: as §2
# [14] = tested on: B16; assay: The compound was tested on spermidine content of the cells at 0.5 mM) conc; format: functional, Mus musculus; how it was run: as §2
# [15] = tested on: B16; assay: The compound was tested on spermidine content of the cells at 0.75(mM)conc; format: functional, Mus musculus; how it was run: as §2
# [16] = tested on: B16; assay: The compound was tested on spermidine content of the cells at 1.0(mM)conc; format: functional, Mus musculus; how it was run: as §2
# [17] = tested on: B16; assay: The compound was tested on [3H]spermidine uptake into BL6 cells at 0.0(mM)conc; format: functional, Mus musculus; how it was run: as §1
# [18] = tested on: B16; assay: The compound was tested on [3H]-spermidine uptake into BL6 cells at 0.1(mM)conc; format: functional, Mus musculus; how it was run: as §1
# [19] = tested on: B16; assay: The compound was tested on spermidine content of the cells at 0.0(mM)conc; format: functional, Mus musculus; how it was run: as §2
# [20] = tested on: B16; assay: The compound was tested on [3H]spermidine uptake into BL6 cells at 0.25(mM)conc; format: functional, Mus musculus; how it was run: as §1
compound,measurement,setting,value
CC(=O)NCCc1ccc(O)c(O)c1,IC50,[1],2060 µM
same,IC50,[2],1220 µM
NCCCNC(CCCN)C(=O)NCCc1ccc(N(CCCl)CCCl)cc1 (stereo unspecified),IC50,[1],512 µM
same,IC50,[2],333 µM
NCCCNC(CCCN)C(=O)NCCc1ccc(O)c(O)c1 (stereo unspecified),IC50,[1],1310 µM
same,IC50,[2],1230 µM
O=C(O)CCCc1ccc(N(CCCl)CCCl)cc1 [CHLORAMBUCIL],IC50,[1],280 µM
same,IC50,[2],220 µM
NCCCC(N)(C(=O)O)C(F)F (stereo unspecified) [EFLORNITHINE],Cell growth,[3],2430000 number of cells ml-1
same,Cell growth,[4],2180000 number of cells ml-1
same,Cell growth,[5],1940000 number of cells ml-1
same,Cell growth,[6],1090000 number of cells ml-1
same,Cell growth,[7],1330000 number of cells ml-1
same,Cell growth,[8],1480000 number of cells ml-1
same,cpm/million cells,[9],214540
same,cpm/million cells,[10],226404
same,cpm/million cells,[11],250160
same,Spermidine concentration,[12],0.6 nM (10e6*cells)-1
same,Spermidine concentration,[13],0.34 nM (10e6*cells)-1
same,Spermidine concentration,[14],0.55 nM (10e6*cells)-1
same,Spermidine concentration,[15],0.52 nM (10e6*cells)-1
same,Spermidine concentration,[16],0.35 nM (10e6*cells)-1
same,cpm/million cells,[17],146600
same,cpm/million cells,[18],221610
same,Spermidine concentration,[19],2.07 nM (10e6*cells)-1
same,cpm/million cells,[20],219910
